{
  "source": "ChEMBL document CHEMBL4354843",
  "about": "“Structure-Based Design of a Potent and Selective Covalent Inhibitor for SRC Kinase That Targets a P-Loop Cysteine” (J Med Chem, 2020)",
  "key": {"[1]": {"molecular_target": "Phosphatidylinositol 4,5-bisphosphate 3-kinase catalytic subunit alpha isoform (Homo sapiens) (UniProt P42336)", "sequence (P42336 whole entry, the tested form may be a part, canonical isoform)": "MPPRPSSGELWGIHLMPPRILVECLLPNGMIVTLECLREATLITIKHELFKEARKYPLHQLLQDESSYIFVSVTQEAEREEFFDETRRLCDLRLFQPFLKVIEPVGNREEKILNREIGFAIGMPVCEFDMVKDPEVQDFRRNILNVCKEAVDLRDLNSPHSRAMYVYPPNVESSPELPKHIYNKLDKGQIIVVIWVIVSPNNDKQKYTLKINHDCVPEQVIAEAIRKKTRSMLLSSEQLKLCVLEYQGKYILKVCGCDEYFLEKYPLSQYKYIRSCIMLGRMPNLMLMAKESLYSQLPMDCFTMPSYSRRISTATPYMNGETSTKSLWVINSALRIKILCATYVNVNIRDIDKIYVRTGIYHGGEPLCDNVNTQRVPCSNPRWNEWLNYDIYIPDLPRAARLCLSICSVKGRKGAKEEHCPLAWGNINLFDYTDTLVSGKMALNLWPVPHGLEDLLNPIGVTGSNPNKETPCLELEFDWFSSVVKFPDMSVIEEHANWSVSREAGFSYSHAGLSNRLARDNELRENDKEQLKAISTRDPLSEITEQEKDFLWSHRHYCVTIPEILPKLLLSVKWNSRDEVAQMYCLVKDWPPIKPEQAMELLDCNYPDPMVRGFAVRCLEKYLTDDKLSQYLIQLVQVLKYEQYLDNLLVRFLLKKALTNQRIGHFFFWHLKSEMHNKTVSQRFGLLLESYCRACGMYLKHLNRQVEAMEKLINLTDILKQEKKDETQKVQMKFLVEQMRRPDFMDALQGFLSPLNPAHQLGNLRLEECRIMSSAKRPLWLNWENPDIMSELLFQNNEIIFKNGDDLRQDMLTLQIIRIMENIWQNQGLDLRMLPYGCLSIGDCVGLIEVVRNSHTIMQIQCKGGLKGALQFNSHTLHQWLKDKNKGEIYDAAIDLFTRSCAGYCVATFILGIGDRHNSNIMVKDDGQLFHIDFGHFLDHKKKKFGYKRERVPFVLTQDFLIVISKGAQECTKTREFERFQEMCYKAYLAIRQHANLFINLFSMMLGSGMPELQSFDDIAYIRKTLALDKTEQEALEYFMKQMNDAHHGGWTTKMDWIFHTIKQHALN", "assay": "Binding affinity to wild-type human partial length PIK3CA (R108 to N1068 residues) expressed in mammalian expression system assessed as residual binding level at 1 uM by Kinomescan method relative to control"}, "[2]": {"test_system": "Epidermal growth factor receptor (Homo sapiens), P00533 [UNDEFINED MUTATION]", "sequence (P00533 whole entry, looked up, stated change not applied)": "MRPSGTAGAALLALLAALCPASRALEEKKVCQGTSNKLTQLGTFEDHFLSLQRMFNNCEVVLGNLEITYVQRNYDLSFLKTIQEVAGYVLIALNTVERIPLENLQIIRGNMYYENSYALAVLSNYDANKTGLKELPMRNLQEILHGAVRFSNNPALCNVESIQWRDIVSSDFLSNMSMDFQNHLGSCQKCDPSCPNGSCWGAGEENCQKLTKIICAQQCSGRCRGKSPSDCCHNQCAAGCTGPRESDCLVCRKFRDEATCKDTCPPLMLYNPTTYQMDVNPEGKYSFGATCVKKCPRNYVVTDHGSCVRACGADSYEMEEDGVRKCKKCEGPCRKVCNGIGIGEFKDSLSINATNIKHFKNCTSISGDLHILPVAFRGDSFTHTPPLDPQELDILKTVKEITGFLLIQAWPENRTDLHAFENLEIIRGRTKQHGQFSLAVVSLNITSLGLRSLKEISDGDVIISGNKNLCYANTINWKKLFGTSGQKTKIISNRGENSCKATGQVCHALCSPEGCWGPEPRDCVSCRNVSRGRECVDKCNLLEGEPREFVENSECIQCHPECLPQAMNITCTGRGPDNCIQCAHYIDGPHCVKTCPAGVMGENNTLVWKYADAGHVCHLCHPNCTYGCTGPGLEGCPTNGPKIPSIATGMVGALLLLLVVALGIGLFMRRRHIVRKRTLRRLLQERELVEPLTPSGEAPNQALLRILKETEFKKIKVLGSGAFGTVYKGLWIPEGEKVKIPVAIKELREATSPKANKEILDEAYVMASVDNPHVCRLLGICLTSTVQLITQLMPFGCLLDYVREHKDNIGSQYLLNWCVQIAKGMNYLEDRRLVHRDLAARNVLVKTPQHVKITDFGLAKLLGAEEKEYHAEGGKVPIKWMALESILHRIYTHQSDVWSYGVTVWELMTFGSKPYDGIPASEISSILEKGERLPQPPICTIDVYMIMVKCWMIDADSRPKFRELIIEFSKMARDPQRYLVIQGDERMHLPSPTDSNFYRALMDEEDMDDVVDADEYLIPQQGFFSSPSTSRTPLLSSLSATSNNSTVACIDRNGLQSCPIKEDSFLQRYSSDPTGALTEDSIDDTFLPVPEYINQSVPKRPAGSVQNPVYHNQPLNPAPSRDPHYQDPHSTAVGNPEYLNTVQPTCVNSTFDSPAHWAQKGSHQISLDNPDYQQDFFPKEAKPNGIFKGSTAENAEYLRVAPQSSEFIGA", "assay": "Binding affinity to human partial length EGFR L747-S752del/P753S mutant expressed in bacterial expression system assessed as residual binding level at 1 uM by Kinomescan method relative to control", "summary_of_the_method": "(§1)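 KinomeScan active site-directed competition binding panel (468 kinases), compound tested at 1 μM. Result expressed as remaining kinase signal versus DMSO control (percent of control).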"}, "[3]": {"molecular_target": "Dual specificity tyrosine-phosphorylation-regulated kinase 2 (Homo sapiens) (UniProt Q92630)", "assay": "Binding affinity to wild-type human full length DYRK2 (M1 to S528 residues) expressed in mammalian expression system assessed as residual binding level at 1 uM by Kinomescan method relative to control", "summary_of_the_method": "(§2)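 Active-site-directed KinomeScan competition binding panel covering 468 kinases, compound tested at 1 μM. Each readout is the kinase signal remaining with compound, expressed as a percentage of the DMSO control. […]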"}, "[4]": {"molecular_target": "Dual specificity tyrosine-phosphorylation-regulated kinase 1B (Homo sapiens) (UniProt Q9Y463)", "assay": "Binding affinity to wild-type human full length DYRK1B (M1 to S629 residues) expressed in bacterial expression system assessed as residual binding level at 1 uM by Kinomescan method relative to control", "summary_of_the_method": "as §2"}, "[5]": {"molecular_target": "Mitogen-activated protein kinase kinase kinase 11 (Homo sapiens) (UniProt Q16584)", "assay": "Binding affinity to wild-type human partial length MLK3 (I77 to W399 residues) expressed in bacterial expression system assessed as residual binding level at 1 uM by Kinomescan method relative to control"}, "[6]": {"test_system": "Tyrosine-protein kinase ABL1 (Homo sapiens), P00519 [T315I]", "assay": "Binding affinity to human phosphorylated ABL1 T315I mutant (S229 to K512 residues) expressed in mammalian expression system assessed as residual binding level at 1 uM by Kinomescan method relative to control", "summary_of_the_method": "as §2"}, "[7]": {"molecular_target": "Cyclin-dependent kinase-like 3 (Homo sapiens) (UniProt Q8IVW4)", "assay": "Binding affinity to wild-type human partial length CDKL3 (M1 to D327 residues) expressed in bacterial expression system assessed as residual binding level at 1 uM by Kinomescan method relative to control"}, "[8]": {"molecular_target": "Serine/threonine-protein kinase PLK4 (Homo sapiens) (UniProt O00444)", "assay": "Binding affinity to wild-type human partial length PLK4 (M1 to S273 residues) expressed in mammalian expression system assessed as residual binding level at 1 uM by Kinomescan method relative to control"}, "[9]": {"molecular_target": "Serine/threonine-protein kinase/endoribonuclease IRE1 (Homo sapiens) (UniProt O75460)", "sequence (O75460 19-977 limits assumed)": "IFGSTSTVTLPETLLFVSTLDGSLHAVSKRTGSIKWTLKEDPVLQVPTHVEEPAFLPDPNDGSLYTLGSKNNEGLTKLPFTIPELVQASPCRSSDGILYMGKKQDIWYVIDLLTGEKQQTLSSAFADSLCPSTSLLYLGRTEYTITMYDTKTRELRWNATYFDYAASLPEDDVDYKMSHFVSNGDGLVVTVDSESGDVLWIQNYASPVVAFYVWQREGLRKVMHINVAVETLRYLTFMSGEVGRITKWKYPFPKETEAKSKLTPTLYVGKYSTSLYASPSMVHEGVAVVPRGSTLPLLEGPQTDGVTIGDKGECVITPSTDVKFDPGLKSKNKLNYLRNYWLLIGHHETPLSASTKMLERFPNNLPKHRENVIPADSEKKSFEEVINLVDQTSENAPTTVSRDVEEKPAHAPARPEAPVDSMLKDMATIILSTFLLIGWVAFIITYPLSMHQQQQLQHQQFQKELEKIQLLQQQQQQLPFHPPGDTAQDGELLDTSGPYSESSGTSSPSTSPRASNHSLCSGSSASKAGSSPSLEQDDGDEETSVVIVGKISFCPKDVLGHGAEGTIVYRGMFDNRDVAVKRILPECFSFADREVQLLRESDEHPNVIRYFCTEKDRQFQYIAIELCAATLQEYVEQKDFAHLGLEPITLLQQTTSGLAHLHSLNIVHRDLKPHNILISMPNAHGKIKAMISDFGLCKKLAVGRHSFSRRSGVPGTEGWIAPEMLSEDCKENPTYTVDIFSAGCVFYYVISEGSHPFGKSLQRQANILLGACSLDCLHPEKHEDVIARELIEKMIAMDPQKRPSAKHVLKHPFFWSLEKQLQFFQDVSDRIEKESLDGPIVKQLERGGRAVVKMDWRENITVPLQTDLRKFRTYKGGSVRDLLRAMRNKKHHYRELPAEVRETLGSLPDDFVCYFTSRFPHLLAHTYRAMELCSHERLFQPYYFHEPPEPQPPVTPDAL", "assay": "Binding affinity to wild-type human partial length ERN1 (S551 to E852 residues) expressed in mammalian expression system assessed as residual binding level at 1 uM by Kinomescan method relative to control", "summary_of_the_method": "(§3)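 Active-site-directed competition binding panel of 468 kinases (KinomeScan), compound at 1 μM. The read-out is kinase remaining bound, given as a percentage of the DMSO control. […]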"}, "[10]": {"test_system": "Phosphatidylinositol 4,5-bisphosphate 3-kinase catalytic subunit alpha isoform (Homo sapiens), P42336 [E545A]", "sequence (P42336 whole entry E545A, the tested form may be a part, canonical isoform)": "as the sequence (P42336 whole entry, the tested form may be a part, canonical isoform) above, with E545A counted along it", "assay": "Binding affinity to human partial length PIK3CA E545A mutant (R108 to N1068 residues) expressed in mammalian expression system assessed as residual binding level at 1 uM by Kinomescan method relative to control", "summary_of_the_method": "as §1"}, "[11]": {"molecular_target": "Serine/threonine-protein kinase PAK 6 (Homo sapiens) (UniProt Q9NQU5)", "assay": "Binding affinity to wild-type human partial length PAK6 (N298 to C681 residues) expressed in bacterial expression system assessed as residual binding level at 1 uM by Kinomescan method relative to control", "summary_of_the_method": "as §3"}, "[12]": {"molecular_target": "Ephrin type-A receptor 4 (Homo sapiens) (UniProt P54764)", "assay": "Binding affinity to wild-type human partial length EPHA4 (T601 to R897 residues) expressed in bacterial expression system assessed as residual binding level at 1 uM by Kinomescan method relative to control", "summary_of_the_method": "as §3"}, "[13]": {"molecular_target": "Ribosomal protein S6 kinase alpha-2 (Homo sapiens) (UniProt Q15349)", "assay": "Binding affinity to wild-type human partial length N- terminal RSK3 kinase domain 1 (M1 to Q385 residues) expressed in bacterial expression system assessed as residual binding level at 1 uM by Kinomescan method relative to control"}, "[14]": {"molecular_target": "Interleukin-1 receptor-associated kinase 4 (Homo sapiens) (UniProt Q9NWZ3)", "sequence (Q9NWZ3 whole entry, the tested form may be a part)": "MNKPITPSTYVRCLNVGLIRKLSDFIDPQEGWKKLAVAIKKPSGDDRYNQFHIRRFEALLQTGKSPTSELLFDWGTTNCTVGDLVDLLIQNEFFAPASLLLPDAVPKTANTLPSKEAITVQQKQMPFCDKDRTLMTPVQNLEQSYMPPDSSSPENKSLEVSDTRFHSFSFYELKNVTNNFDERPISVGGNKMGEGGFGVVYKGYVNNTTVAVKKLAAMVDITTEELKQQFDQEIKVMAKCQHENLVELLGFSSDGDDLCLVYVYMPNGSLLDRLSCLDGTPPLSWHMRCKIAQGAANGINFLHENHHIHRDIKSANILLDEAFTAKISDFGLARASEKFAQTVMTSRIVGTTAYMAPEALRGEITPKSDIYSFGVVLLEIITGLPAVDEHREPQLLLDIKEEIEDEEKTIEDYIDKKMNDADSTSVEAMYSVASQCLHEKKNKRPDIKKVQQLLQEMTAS", "assay": "Binding affinity to wild-type human partial length IRAK4 (M1 to S460 residues) expressed in mammalian expression system assessed as residual binding level at 1 uM by Kinomescan method relative to control"}, "[15]": {"molecular_target": "Serine/threonine-protein kinase TAO2 (Homo sapiens) (UniProt Q9UL54)", "assay": "Binding affinity to wild-type human partial length TAOK2 (M1 to A320 residues) expressed in mammalian expression system assessed as residual binding level at 1 uM by Kinomescan method relative to control"}, "[16]": {"molecular_target": "Beta-adrenergic receptor kinase 1 (Homo sapiens) (UniProt P25098)", "assay": "Binding affinity to wild-type human full length GRK2 (M1 to L689 residues) expressed in mammalian expression system assessed as residual binding level at 1 uM by Kinomescan method relative to control", "summary_of_the_method": "as §2"}, "[17]": {"molecular_target": "Ribosomal protein S6 kinase beta-1 (Homo sapiens) (UniProt P23443)", "assay": "Binding affinity to wild-type human partial length S6K1 (M1 to S421 residues) expressed in mammalian expression system assessed as residual binding level at 1 uM by Kinomescan method relative to control"}, "[18]": {"molecular_target": "Casein kinase I isoform delta (Homo sapiens) (UniProt P48730)", "assay": "Binding affinity to wild-type human full length CSNK1D (M1 to K409 residues) expressed in bacterial expression system assessed as residual binding level at 1 uM by Kinomescan method relative to control", "summary_of_the_method": "as §2"}, "[19]": {"molecular_target": "Serine/threonine-protein kinase 16 (Homo sapiens) (UniProt O75716)", "sequence (O75716 whole entry, the tested form may be a part)": "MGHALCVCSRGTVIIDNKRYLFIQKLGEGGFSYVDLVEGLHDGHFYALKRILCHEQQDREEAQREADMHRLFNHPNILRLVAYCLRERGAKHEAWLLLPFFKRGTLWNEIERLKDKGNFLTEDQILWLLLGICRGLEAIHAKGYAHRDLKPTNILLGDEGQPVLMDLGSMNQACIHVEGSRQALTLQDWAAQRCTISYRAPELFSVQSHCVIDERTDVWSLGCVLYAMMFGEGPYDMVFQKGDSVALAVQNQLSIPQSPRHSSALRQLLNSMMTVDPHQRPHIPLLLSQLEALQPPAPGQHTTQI", "assay": "Binding affinity to wild-type human partial length STK16 (G11 to I305 residues) expressed in bacterial expression system assessed as residual binding level at 1 uM by Kinomescan method relative to control"}, "[20]": {"molecular_target": "Mitogen-activated protein kinase 14 (Homo sapiens) (UniProt Q16539)", "sequence (Q16539 whole entry, the tested form may be a part)": "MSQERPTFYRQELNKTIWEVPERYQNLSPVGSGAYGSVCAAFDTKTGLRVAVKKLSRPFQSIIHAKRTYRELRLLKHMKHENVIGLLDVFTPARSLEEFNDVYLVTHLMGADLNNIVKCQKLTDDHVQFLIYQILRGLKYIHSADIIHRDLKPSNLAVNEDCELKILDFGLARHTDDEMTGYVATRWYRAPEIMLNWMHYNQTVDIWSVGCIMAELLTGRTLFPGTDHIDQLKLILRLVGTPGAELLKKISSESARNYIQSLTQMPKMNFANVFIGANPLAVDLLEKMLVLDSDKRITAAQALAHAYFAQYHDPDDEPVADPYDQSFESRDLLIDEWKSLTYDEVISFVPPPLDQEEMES", "assay": "Binding affinity to wild-type human full length p38-alpha (M1 to S360 residues) expressed in bacterial expression system assessed as residual binding level at 1 uM by Kinomescan method relative to control", "summary_of_the_method": "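KinomeScan, an active site-directed competition binding panel of 468 kinases. The test compound was at 1 μM. The readout is remaining kinase binding as a percentage of the DMSO control. Scores above 35% were treated as weak binding and not listed.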"}, "[21]": {"molecular_target": "NUAK family SNF1-like kinase 1 (Homo sapiens) (UniProt O60285)", "sequence (O60285 whole entry, the tested form may be a part)": "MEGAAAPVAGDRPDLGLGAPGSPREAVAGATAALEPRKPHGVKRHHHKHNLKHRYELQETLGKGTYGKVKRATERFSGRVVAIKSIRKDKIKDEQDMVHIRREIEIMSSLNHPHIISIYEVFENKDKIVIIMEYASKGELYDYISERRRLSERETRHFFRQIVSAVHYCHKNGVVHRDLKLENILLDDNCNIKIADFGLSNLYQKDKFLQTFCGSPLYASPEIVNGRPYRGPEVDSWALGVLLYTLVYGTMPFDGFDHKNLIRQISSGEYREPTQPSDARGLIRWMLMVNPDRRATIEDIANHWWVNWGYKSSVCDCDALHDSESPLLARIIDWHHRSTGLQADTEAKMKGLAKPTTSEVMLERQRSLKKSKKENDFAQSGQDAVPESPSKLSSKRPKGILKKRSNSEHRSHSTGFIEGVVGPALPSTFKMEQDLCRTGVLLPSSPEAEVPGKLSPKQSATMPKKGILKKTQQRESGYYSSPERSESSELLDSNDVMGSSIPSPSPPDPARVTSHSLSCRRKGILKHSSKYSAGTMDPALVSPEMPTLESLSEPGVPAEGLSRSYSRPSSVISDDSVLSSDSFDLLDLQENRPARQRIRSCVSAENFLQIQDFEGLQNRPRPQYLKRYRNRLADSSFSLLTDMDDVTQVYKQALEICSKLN", "assay": "Binding affinity to wild-type human partial length ARK5 (E25 to I332 residues) expressed in bacterial expression system assessed as residual binding level at 1 uM by Kinomescan method relative to control"}},
  "data": [
    {"smiles": "C=CC(=O)Nc1ccccc1Nc1nc(Nc2ccc(N3CCN(C)CC3)cc2)ncc1C(=O)Nc1c(C)cccc1Cl", "values": [
      {"measurement": "Activity", "setting": "[1]", "value": 100, "unit": "%"},
      {"measurement": "Activity", "setting": "[2]", "value": 74, "unit": "%"},
      {"measurement": "Activity", "setting": "[3]", "value": 89, "unit": "%"},
      {"measurement": "Activity", "setting": "[4]", "value": 74, "unit": "%"},
      {"measurement": "Activity", "setting": "[5]", "value": 100, "unit": "%"},
      {"measurement": "Activity", "setting": "[6]", "value": 100, "unit": "%"},
      {"measurement": "Activity", "setting": "[7]", "value": 100, "unit": "%"},
      {"measurement": "Activity", "setting": "[8]", "value": 92, "unit": "%"},
      {"measurement": "Activity", "setting": "[9]", "value": 98, "unit": "%"},
      {"measurement": "Activity", "setting": "[10]", "value": 94, "unit": "%"},
      {"measurement": "Activity", "setting": "[11]", "value": 81, "unit": "%"},
      {"measurement": "Activity", "setting": "[12]", "value": 75, "unit": "%"},
      {"measurement": "Activity", "setting": "[13]", "value": 100, "unit": "%"},
      {"measurement": "Activity", "setting": "[14]", "value": 100, "unit": "%"},
      {"measurement": "Activity", "setting": "[15]", "value": 100, "unit": "%"},
      {"measurement": "Activity", "setting": "[16]", "value": 85, "unit": "%"},
      {"measurement": "Activity", "setting": "[17]", "value": 95, "unit": "%"},
      {"measurement": "Activity", "setting": "[18]", "value": 100, "unit": "%"},
      {"measurement": "Activity", "setting": "[19]", "value": 100, "unit": "%"},
      {"measurement": "Activity", "setting": "[20]", "value": 28, "unit": "%"},
      {"measurement": "Activity", "setting": "[21]", "value": 100, "unit": "%"}
    ]}
  ]
}
